According to ChEMBL document CHEMBL4265992, “Noncovalent Inhibitors of Mosquito Acetylcholinesterase 1 with Resistance-Breaking Potency” (J Med Chem, 2018):
Calls of active or inactive are those of the source. No cut-off for these calls is given here.

Experiments:
Acetylcholinesterase [1] = target: Acetylcholinesterase (Aedes aegypti, UniProt Q6A2E2); assay: Inhibition of recombinant Aedes aegypti AChE1 expressed in sf9 insect cells using acetylthiocholine iodide as substrate measured over 60 secs by Ellman assay
In short: (§1)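 Enzyme source: secreted, non-purified recombinant protein in growth medium. Ellman assay at 30 °C in 0.1 M phosphate buffer pH 7.4 containing 0.2 mM DTNB and 1 mM acetylthiocholine iodide. Absorbance at 412 nm was followed over 60 s after substrate addition, immediately after inhibitor. Activity was expressed relative to the mean slope of eight uninhibited controls per plate.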

Acetylcholinesterase [2] = target: Acetylcholinesterase (Anopheles gambiae, UniProt Q869C3); assay: Inhibition of recombinant Anopheles gambiae AChE1 expressed in sf9 insect cells using acetylthiocholine iodide as substrate measured over 60 secs by Ellman assay; in short: as §1
Acetylcholinesterase [3] = target: Acetylcholinesterase (Anopheles gambiae, UniProt Q869C3, G122S); assay: Inhibition of recombinant Anopheles gambiae AChE1 G122S mutant expressed in sf9 insect cells using acetylthiocholine iodide as substrate measured over 60 secs by Ellman assay; in short: as §1
Acetylcholinesterase [4] = target: T1, Acetylcholinesterase (Homo sapiens, UniProt P22303); assay: Inhibition of recombinant human AChE using acetylthiocholine iodide as substrate measured over 60 secs by Ellman assay; in short: as §1
[5] = Selectivity ratio of IC50 for recombinant human AChE to IC50 for recombinant Aedes aegypti AChE1
In short: (§2)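 Ratio = IC50 for hAChE divided by the higher of the IC50 values for AaAChE1 and AgAChE1. All IC50 values came from the Ellman assay with secreted recombinant enzymes.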

[6] = Selectivity ratio of IC50 for recombinant human AChE to IC50 for recombinant Anopheles gambiae AChE1; in short: as §2
Aedes aegypti [7] = assay: Insecticidal activity against five day old female adult Aedes aegypti Mombasa assessed as mortality at 4.26 ug administered topically measured after 24 hrs relative to control; format: functional
In short: (§3)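 Mosquitoes were reared at 27–28 °C, ~80% humidity, on a 12/12 h light cycle. Insects were chilled on a −20 °C plate. 0.1 µl of compound in acetone was applied to the upper pronotum. Negative control was acetone alone. Afterwards mosquitoes were given glucose and kept in the insectary. Mortality was scored at 24 h, Abbott-corrected when control mortality exceeded 5%. Runs with control mortality ≥20% were discarded.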

Aedes aegypti [8] = assay: Insecticidal activity against five day old female adult Aedes aegypti Mombasa assessed as mortality rate at 60.4 ng administered via micro-injection measured after 24 hrs relative to control; format: functional
In short: (§4)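 Test compounds were made up at 100 mM in acetone, then diluted in mosquito saline (5% acetone final; 4.3% for propoxur). 23 nl was injected into the thoracic cavity of anesthetized females. Negative control was saline with matching acetone. Mosquitoes were then given glucose. Mortality was read at 24 and 48 h, Abbott-corrected when control mortality exceeded 5%. Runs with control mortality ≥20% were discarded.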

Aedes aegypti [9] = assay: Insecticidal activity against five day old female adult Aedes aegypti Mombasa assessed as mortality rate at 60.4 ng administered via micro-injection measured after 48 hrs relative to control; format: functional; in short: as §4
Aedes aegypti [10] = assay: Insecticidal activity against topically dosed female adult Aedes aegypti assessed as mortality measured after 24 hrs; format: functional; in short: as §3
Anopheles gambiae = assay: Insecticidal activity against five day old female adult Anopheles gambiae Kisumu assessed as mortality at 4.26 ug administered topically measured after 24 hrs relative to control; format: functional; in short: as §3
Aedes aegypti [11] = assay: Insecticidal activity against topically dosed five day old female adult Aedes aegypti Mombasa assessed as mortality measured after 24 hrs; format: functional; in short: as §3
Aedes aegypti [12] = assay: Insecticidal activity against five day old female adult Aedes aegypti Mombasa assessed as mortality rate at 57.3 ng administered via micro-injection measured after 24 hrs relative to control; format: functional; in short: as §4
Aedes aegypti [13] = assay: Insecticidal activity against five day old female adult Aedes aegypti Mombasa assessed as mortality rate at 57.3 ng administered via micro-injection measured after 48 hrs relative to control; format: functional; in short: as §4
[14] = target: Acetylcholinesterase (Aedes aegypti) (UniProt Q6A2E2); assay: Inhibition of recombinant Aedes aegypti AChE1 expressed in sf9 insect cells at 1 mM using acetylthiocholine iodide as substrate measured over 60 secs by Ellman assay
[15] = target: Acetylcholinesterase (Anopheles gambiae) (UniProt Q869C3); assay: Inhibition of recombinant Anopheles gambiae AChE1 expressed in sf9 insect cells at 1 mM using acetylthiocholine iodide as substrate measured over 60 secs by Ellman assay
[16] = test system: Acetylcholinesterase (Anopheles gambiae), Q869C3 [G122S]; assay: Inhibition of recombinant Anopheles gambiae AChE1 G122S mutant expressed in sf9 insect cells at 1 mM using acetylthiocholine iodide as substrate measured over 60 secs by Ellman assay
Acetylcholinesterase [17] = target: T1, Acetylcholinesterase; assay: Inhibition of recombinant human AChE at 1 mM using acetylthiocholine iodide as substrate measured over 60 secs by Ellman assay; details: 1 min, 1000 µM
Aedes aegypti [18] = assay: Insecticidal activity against five day old female adult Aedes aegypti Mombasa assessed as mortality rate at 52.7 ng administered via micro-injection measured after 24 hrs relative to control; format: functional; in short: as §4
Aedes aegypti [19] = assay: Insecticidal activity against five day old female adult Aedes aegypti Mombasa assessed as mortality rate at 52.7 ng administered via micro-injection measured after 48 hrs relative to control; format: functional; in short: as §4
Aedes aegypti [20] = assay: Insecticidal activity against five day old female adult Aedes aegypti Mombasa assessed as mortality rate at 53.6 ng administered via micro-injection measured after 24 hrs relative to control; format: functional; in short: as §4
Aedes aegypti [21] = assay: Insecticidal activity against five day old female adult Aedes aegypti Mombasa assessed as mortality rate at 53.6 ng administered via micro-injection measured after 48 hrs relative to control; format: functional; in short: as §4
Aedes aegypti [22] = assay: Insecticidal activity against five day old female adult Aedes aegypti Mombasa assessed as mortality rate at 21 ng administered via micro-injection measured after 24 hrs relative to control; format: functional; in short: as §4

Structure (SMILES) | IC50 (Acetylcholinesterase [1]) [µM] | IC50 (Acetylcholinesterase [2]) [µM] | IC50 (Acetylcholinesterase [3]) [µM] | IC50 (Acetylcholinesterase [4]) [µM] | Ratio IC50 [5] | Ratio IC50 [6] | further results
O=C(COc1ccc(-c2ccccc2)cc1)N1CCC(N2CCCCC2)CC1 | 4 | 3.8 | 4.2 | 4.6 | 1.2 | 1.2 | –
CCN1CCN(C2CCN(C(=O)COc3ccc(-c4ccc([N+](=O)[O-])cc4)cc3)CC2)CC1 | 0.11 | 0.08 | 0.13 | 2.1 | 19 | 19 | mortality (Aedes aegypti [7]): 31%; mortality (Aedes aegypti [8]): 64%; mortality (Aedes aegypti [9]): 69%
O=C(COc1ccc(-c2ccccc2)cc1)N1CCC(N2CCOCC2)CC1 | > 200 | > 200 | > 200 | 93 | – | – | –
CCN1CCN(C2CCN(C(=O)COc3ccc(-c4ccccc4)cc3)CC2)CC1 | 0.22 | – | – | – | – | – | –
CCN1CCN(CCCNC(=O)COc2ccc(-c3ccccc3)cc2)CC1 | 3.3 | 3.5 | 16 | 113 | 32 | 32 | –
CNC(=O)Oc1cccc2c1OC(C)(C)O2 [BENDIOCARB] | – | – | – | – | – | – | LD50 (Aedes aegypti [10]): 0.0018 µg
CCN1CCN(CCCNC(=O)COc2ccc(I)cc2)CC1 | 72 | 43 | 95 | 87 | 1.2 | 1.2 | –
CCN1CCN(C2CCN(C(=O)COc3ccc(-c4ccc(OC)cc4)cc3)CC2)CC1 | 0.23 | 0.4 | 0.96 | 18 | 45 | 45 | –
CN1CCN(CCCNC(=O)COc2ccc(I)cc2)CC1 | 112 | 114 | 128 | 138 | 1.2 | 1.2 | –
O=C(COc1ccc(-c2ccccc2)cc1)NCCCN1CCCCC1 | 9.9 | 10 | 23 | 57 | 5.7 | 5.7 | –
CCN1CCN(C2CCN(C(=O)COc3ccc(-c4ccccc4F)cc3)CC2)CC1 | 0.22 | 0.24 | 0.71 | 19 | 79 | 79 | mortality (Aedes aegypti [7]): 75%; mortality (Anopheles gambiae): 88%; LD50 (Aedes aegypti [11]): 2.13 µg; mortality (Aedes aegypti [12]): 55%; mortality (Aedes aegypti [13]): 56%
O=C(COc1ccc(-c2ccccc2)cc1)N1CCOCC1 | – | – | – | – | – | – | inhibition [14]: inactive; inhibition [15]: inactive; inhibition [16]: inactive; inhibition (INH) (Acetylcholinesterase [17]): Not Active
CCN1CCN(CCCNC(=O)COc2ccc(-c3ccc(OC)cc3)cc2)CC1 | 3.8 | 5.8 | 20 | 110 | 19 | 19 | –
CCN1CCN(C2CCN(C(=O)COc3ccc4c(c3)CCC4=O)CC2)CC1 | 0.2 | 0.29 | 0.38 | 4.9 | 16 | 16 | mortality (Aedes aegypti [7]): 50%; mortality (Aedes aegypti [18]): 58%; mortality (Aedes aegypti [19]): 64%
CCN1CCN(C(=O)COc2ccc(-c3ccccc3)cc2)CC1 | > 200 | > 200 | > 200 | > 200 | – | – | –
CN1CCN(C2CCN(C(=O)COc3ccc(-c4ccccc4)cc3)CC2)CC1 | 0.25 | 0.24 | 0.54 | 10 | 40 | 40 | mortality (Aedes aegypti [20]): 58%; mortality (Aedes aegypti [21]): 66%
CNC(=O)Oc1ccccc1OC(C)C [PROPOXUR] | – | – | – | – | – | – | mortality (Aedes aegypti [22]): 85%; LD50 (Aedes aegypti [10]): 0.0054 µg
O=C(COc1ccc(I)cc1)NCCCN1CCCCC1 | 36 | 44 | 31 | 13 | 0.3 | 0.3 | –
COc1ccc(-c2ccc(OCC(=O)NCCCN3CCCCC3)cc2)cc1 | 3.9 | 4.5 | 5.2 | 14 | 3.1 | 3.1 | –
CCN1CCN(C2CCN(C(=O)COc3ccc(I)cc3)CC2)CC1 | 1.5 | 3.6 | 6.2 | 20 | 5.6 | 5.6 | –
O=C(COc1ccc(-c2ccccc2)cc1)N1CCCCC1 | – | – | – | – | – | – | inhibition [14]: inactive; inhibition [15]: inactive; inhibition [16]: inactive; inhibition (INH) (Acetylcholinesterase [17]): Not Active
COc1ccc(-c2ccc(OCC(=O)NCCCN3CCN(C)CC3)cc2)cc1 | 16 | 25 | 33 | 190 | 7.6 | 7.6 | –
CN1CCN(CCCNC(=O)COc2ccc(-c3ccccc3)cc2)CC1 | 12 | 13 | 39 | 115 | 8.8 | 8.8 | –
